From PubChem BioAssay
In the library only some 3.9% were active in any assay of this set; here they are far more common.
SF-1 act = activators of human SF-1, primary screen, cell-based, CHO-K1, Gal4-SF-1 LBD, luciferase luminescence; Steroidogenic factor 1 (Homo sapiens), Q13285; CHO-K1 Gal4-SF-1 LBD luciferase reporter; % increase over DMSO SF-1-specific signal; activation, % at 10 µM; 65,000 tested, 1.9% active; AID 522, 2006;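 active = activation above the mean activation of all tested compounds plus 3 SD, cut at about 50% in these data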
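Material: CHO-K1 cells with Gal4–hSF-1 LBD chimera plus Gal4-driven luciferase / Input: 4,000 CHO-K1 cells per well / Incubation: compound exposure 20 h at 37 °C / Signal: luminescence read 15 min after SteadyLite luciferase reagent, after room-temperature equilibration / Read-out: percent activation versus DMSO / Benchmarks: DMSO negative control and −SF1 background wells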
RORa activator = activators of orphan receptor RORA, primary screen, cell-based, luminescence | Nuclear receptor ROR-alpha (Homo sapiens), P35398 | CHO-K1 Gal4-RORA LBD luciferase reporter; percent increase over mock-subtracted basal signal | activation, % at 10 µM | 65,000 tested, 1.5% active;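 active = activation above the mean of all tested compounds plus 3 SD, cut at about 49% in these data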
Target sequence (P35398 whole entry, looked up, the tested form may be a part): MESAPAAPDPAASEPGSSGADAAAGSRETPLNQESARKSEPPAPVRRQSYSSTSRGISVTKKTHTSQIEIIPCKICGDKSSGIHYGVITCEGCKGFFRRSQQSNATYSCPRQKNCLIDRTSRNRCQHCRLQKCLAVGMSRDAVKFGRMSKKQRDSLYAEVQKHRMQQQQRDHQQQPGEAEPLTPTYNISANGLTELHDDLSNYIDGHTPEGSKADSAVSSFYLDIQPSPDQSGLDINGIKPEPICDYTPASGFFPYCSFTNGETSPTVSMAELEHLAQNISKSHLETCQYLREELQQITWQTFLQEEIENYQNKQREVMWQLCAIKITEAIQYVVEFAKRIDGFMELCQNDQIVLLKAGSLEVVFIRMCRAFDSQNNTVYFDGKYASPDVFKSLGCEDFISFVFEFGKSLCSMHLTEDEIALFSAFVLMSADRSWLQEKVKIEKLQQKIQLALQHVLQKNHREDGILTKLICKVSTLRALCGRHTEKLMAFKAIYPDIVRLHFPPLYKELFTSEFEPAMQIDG
HEK293 NFkB inh = inhibitors of PMA/ionomycin-induced NF-kB reporter, primary screen, antigen receptor NF-kB inhibitor project, cell-based, HEK-293 luciferase reporter, luminescence | HEK-293 NF-kB luciferase reporter | inhibition, % at 3 µM | 62,000 tested, 0.21% active | AID 465, 2006;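 active = inhibition above the mean of all tested compounds plus 3 SD, cut at about 40% in these data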
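System: NF-kB luciferase reporter HEK-293 cells | Replication: Single test | Control set: DMSO vs reference inhibitor | Evaluation: % inhibition | Schedule: 1 h pretreatment, 16 h stimulation, 37 °C | Probe or stimulus: PMA with ionomycin | Compound dosing: One dose, 3 µM | Detection: Luciferase luminescence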
Jurkat tox 60K = cytotoxicity toward Jurkat T cells, primary screen, cytotoxicity control, cell-based, Jurkat E6.1, 60K MLSMR library; Jurkat E6.1 viability, ATP luminescence, 48 h; inhibition, % at 4 µM; 56,000 tested, 1.2% active;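 active = inhibition above the mean inhibition of all tested compounds plus 3 SD, cut at about 28% in these data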
A number is an active result; – = inactive; · = no result shown.

SMILES | SF-1 act | RORa activator | HEK293 NFkB inh | Jurkat tox 60K
COC(=O)CSc1nc(-c2cccs2)ccc1C#N | 83 | 60 | · | ·
Cc1cc(C(=O)OCC(=O)N2CCc3ccccc32)c(C)o1 | 53.6 | – | – | –
CC(=O)c1cccc(NC(=O)Nc2ccc3c(c2)N(C)C(=O)CS3)c1 | – | – | – | ·
Cc1ccc(-c2nc3cccnc3s2)cc1NC(=O)c1ccco1 | 59.0 | – | – | –
Cc1ccc(-c2csc3ncnc(Sc4nnc(CN5CCCCCC5=O)o4)c23)cc1 | – | – | – | 70.8
Clc1ccc(-n2ncc3c(NCc4cccs4)ncnc32)cc1 | 73.6 | – | · | ·
O=C(Nc1ccc(C(=O)N2CCOCC2)cc1)Nc1cccc(Cl)c1 | – | – | – | –
O=C(NCc1ccco1)C1CC(=O)N(c2ccc(O)cc2)C1 (stereo unspecified) | – | – | – | –
CCn1c(CN2CCCCCC2=O)nnc1SCc1cnc(-c2ccccc2)s1 | – | – | – | –
OC(COc1ccc2ccccc2c1Cl)CN1CCOCC1 (stereo unspecified) | 54.5 | – | – | –
Brc1ccc(-c2nc(-c3ccccn3)no2)o1 | – | – | – | –
Cc1oc(-c2ccc(Cl)cc2)nc1CN1CCCC(C(=O)N2CCc3ccccc32)C1 (stereo unspecified) | – | – | – | –
CCn1c(Cn2nnc(-c3ccccc3)n2)nnc1SCC(=O)Nc1ccc(C(C)=O)cc1 | – | 59.7 | – | –
CN(C)CCCNc1ncnc2c1cnn2-c1ccccc1 | – | – | – | –
c1ccc2c(c1)nc(Nc1ccc3c(c1)OCO3)c1nnnn12 | – | – | – | –
COc1cc(C(=O)N2CCN(c3cc(Cl)ccc3Cl)CC2)cc(OC)c1OC | – | – | 42.7 | 60.6
N#CCc1ccc(NC(=O)Nc2cccc(Cl)c2)cc1 | 79 | – | – | –
COc1ccc(-c2nnc(SCC(=O)N3CCOCC3)o2)cc1 | – | 73 | – | –
COc1cc(CNc2ccc(C)c(C)c2)cc(OC)c1OC | – | – | – | 88
O=C(NCc1ccccc1)c1ccc(COCC(F)(F)F)o1 | – | – | – | –
O=C1CCCC(O)=C1C=Nc1ccc(O)cc1 | 55.8 | – | – | –
O=C(NCc1ccco1)c1ccc2c(c1)C(=O)c1ccccc1-2 | – | – | – | –
Cn1cc(/C=N/n2cnc3scc(-c4ccccc4)c3c2=O)c2ccccc21 | – | – | – | 40.6
CN(C(=O)COc1cc(=O)n(C)c2ccccc12)c1ccc(Br)cc1 | – | – | – | –
Cc1cc(N)n2ncc(-c3ccccc3)c2n1 | 75.3 | 88.5 | – | ·
SMILES | SF-1 act | RORa activator | HEK293 NFkB inh | Jurkat tox 60K
O=c1oc2ccccc2n1CCCOc1ccccc1 | 57.4 | 49.3 | – | –
Cc1cccc(-n2ncc3c(NCc4ccccn4)ncnc32)c1 | – | – | – | –
CSc1cccc(NC(=O)COc2ccccc2)c1 | – | – | – | –
COC(=O)c1ccc(Oc2cc(C)nc(SC)n2)cc1 | 71 | 58 | – | 65
O=C(N1CCCC1)N1CCN(c2ncnc3c(-c4ccc(Cl)cc4)nsc23)CC1 | – | – | – | –
Cc1cc(N)c(-n2cc3c(=O)n(C)c(=O)n(C)c3c2)cc1C | – | 54 | – | –
CCOC(=O)Cn1cnc2sc3c(c2c1=O)CCC3 | – | – | – | –
Cc1ccc(CNC(=O)c2ccc(CN3CCOCC3)cc2)cc1 | – | – | – | ·
CC(C)(C)C(=O)CNS(=O)(=O)c1ccc(S(=O)(=O)NC2CCCC2)cc1 | – | – | – | –
COc1ccc(-c2nnc(SCc3nnc(-c4ccccc4)o3)n2C)cc1OC | – | 53 | – | –
Cc1cc(C(=O)COC(=O)CCC(=O)c2ccc3c(c2)OCCO3)c(C)n1Cc1ccco1 | – | – | – | –
COc1ccc(NC(=O)Nc2cccc(C)n2)cc1 | 64.1 | – | – | –
O=C(NCc1ccco1)c1cc(-c2cccs2)on1 | – | 67.4 | – | –
CC(=O)c1ccc(Oc2ncnc3sccc23)c(CN2CCOCC2)c1 | – | – | – | –
COc1cccc(NC(=O)COc2ccccc2C(N)=O)c1 | 62.1 | – | – | –
COC(=O)c1ccc(S(=O)(=O)NCCSc2nnc3c4ccccc4n(C)c3n2)cc1 | – | – | – | –
CC(C)(C)n1ncc2c(=O)n(CC(=O)OCc3ccccc3)cnc21 | – | – | – | –
Cc1ccc2c(c1)c1ncnc(N3CCOCC3)c1n2C | – | – | – | –
COc1ccc(C(=O)N2CCN(c3c(C)cccc3C)CC2)cc1OC | – | – | – | –
COc1ccc(/C=C/C2=NC(=C\N(C)C)/C(=O)O2)cc1 | 50.5 | – | · | ·
Cc1ccc(Cl)cc1N1CCN(C(=O)COc2ccc(S(=O)(=O)NC(C)C)cc2)CC1 | – | – | – | 54.1
COc1ccc2sc(NC(C)=O)nc2c1 | 49.5 | 56.3 | – | –
Cc1cc(C)nc(NC(=O)Cc2cccs2)n1 | – | – | – | –
Fc1ccc(CNc2ncnc3c2cnn3-c2ccccc2)cc1 | – | – | – | –
O=C(Nc1nnc(-c2ccccc2Cl)o1)c1ccco1 | – | – | – | –
SMILES | SF-1 act | RORa activator | HEK293 NFkB inh | Jurkat tox 60K
CC1CCc2nc(NC(=O)Cc3cccs3)sc2C1 (stereo unspecified) | 63.1 | – | – | –
O=C(Nc1ccc2sccc2c1)c1ccc(Cl)s1 | 60 | – | – | –
COc1ccccc1N1CCN(C(c2cccs2)c2nnnn2C2CCCC2)CC1 (stereo unspecified) | – | – | – | –
c1ccc(-c2nnc(CSc3nnc(-c4cccs4)o3)o2)cc1 | – | – | – | –
O=S1(=O)Nc2c(ccc3cccnc23)-c2ccccc21 | – | – | – | 67
CS(=O)(=O)N(CC(=O)N1CCCCCC1)c1ccc(Br)cc1 | – | – | – | –
COC(=O)CCC(=O)COc1ccccc1C#N | – | – | – | –
O=C1N=C(N2CCOCC2)S/C1=C1\C(=O)N(Cc2ccccc2)c2ccc(Br)cc21 | – | – | – | –
CC(=O)Nc1ccc(Nc2ncnc3c2cnn3-c2cccc(C)c2)cc1 | – | 65.7 | – | –
COC(=O)COc1ccc(Oc2cc(C)nc(SC)n2)nn1 | – | – | – | –
Cc1ccc(-n2cc3c(=O)n(C)c(=O)n(C)c3c2)cc1C | – | – | – | –
CC(C)(C)n1ncc2c(=O)n(CC(=O)NCc3ccc(F)cc3)cnc21 | 92 | 67 | – | 54
COc1cccc(-c2nnc(Nc3nc4c(F)cccc4s3)o2)c1 | 51.4 | – | – | –
O=C(NCCCn1ccnc1)c1cc(-c2cccs2)on1 | 67.0 | 91.8 | – | –
COC(=O)c1ccccc1NC(=O)c1cnc2sccn2c1=O | – | – | – | –
